In ChEMBL document CHEMBL1156988, “Synthesis and antibacterial studies of binaphthyl-based tripeptoids. Part 1” (2010):
≈ marks a conversion by molar mass, not a printed value.

What was measured:
[1] = system: Staphylococcus aureus; experiment: Antibacterial activity against Staphylococcus aureus 6538P after overnight incubation; assay type: functional
Method in brief: (§1)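 Strains were grown in Luria Broth. Overnight stationary-phase cultures were diluted 1:1000 into fresh medium with twofold compound dilutions, highest typically 128 µg/ml, in 96-well plates. Incubated overnight at 37 °C. MIC recorded as the […].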

[2] = system: Enterococcus faecium; experiment: Antibacterial activity against vancomycin-resistant Enterococcus faecium 243 after overnight incubation
[3] = system: Enterococcus faecium; experiment: Antibacterial activity against vancomycin-resistant Enterococcus faecium 449 after overnight incubation
[4] = system: Enterococcus faecium; experiment: Antibacterial activity against vancomycin-resistant Enterococcus faecium 820 after overnight incubation
[5] = system: Enterococcus faecium; experiment: Antibacterial activity against vancomycin-resistant Enterococcus faecium 987 after overnight incubation
[6] = system: Staphylococcus epidermidis; experiment: Antibacterial activity against Staphylococcus epidermidis ATCC 700562 after overnight incubation; assay type: functional
[7] = system: Staphylococcus aureus; experiment: Antibacterial activity against vancomycin intermediate Staphylococcus aureus after 24 hrs; assay type: functional
Method in brief: (§2)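 Broth microdilution in cation-adjusted Mueller Hinton II broth, inoculum 1 × 10^6 CFU/mL. Inoculum was added 1:1 to twofold serial compound dilutions in triplicate wells. Plates were incubated 24 h at 37 °C. MIC was taken as the lowest dilution giving complete growth inhibition. Strains: wild type ATCC 6538P, Mu50 ATCC 700699, MRSA ATCC 43300.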

[8] = system: Staphylococcus aureus; experiment: Antibacterial activity against methicillin sensitive Staphylococcus aureus after 24 hrs; assay type: functional; method in brief: as §2
[9] = system: Staphylococcus aureus; experiment: Antibacterial activity against methicillin-resistant Staphylococcus aureus ATCC 43300 after 24 hrs; assay type: functional; details: ATCC 43300, 24 h; method in brief: as §2
[10] = system: Staphylococcus epidermidis; experiment: Antibacterial activity against Staphylococcus epidermidis ATCC 700562 after 24 hrs; assay type: functional; details: ATCC 700562, 24 h
Method in brief: (§3)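 Micro-broth dilution in cation-adjusted Mueller Hinton II broth, inoculum 1 × 10^6 CFU per mL, added to triplicate wells of twofold serially diluted compound. Incubated 24 h at 37 °C. MIC taken as the lowest dilution giving complete growth inhibition.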

[11] = system: Enterococcus faecium; experiment: Antibacterial activity against vancomycin-resistant clinical isolate Enterococcus faecium after 24 hrs; assay type: functional
[12] = system: Enterococcus faecium; experiment: Antibacterial activity against vancomycin sensitive clinical isolate Enterococcus faecium after 24 hrs; assay type: functional
[13] = system: Staphylococcus aureus; experiment: Antibacterial activity against Staphylococcus aureus 6538P after 24 hrs; assay type: functional; method in brief: as §3
[14] = system: Enterococcus faecium; experiment: Antibacterial activity against vancomycin-resistant Enterococcus faecium 243 after 24 hrs; details: Enterococcus faecium, 243, 24 h
[15] = system: Enterococcus faecium; experiment: Antibacterial activity against vancomycin-resistant Enterococcus faecium 449 after 24 hrs; details: Enterococcus faecium, 449, 24 h
[16] = system: Enterococcus faecium; experiment: Antibacterial activity against vancomycin-resistant Enterococcus faecium 820 after 24 hrs; details: Enterococcus faecium, 820, 24 h
[17] = system: Enterococcus faecium; experiment: Antibacterial activity against vancomycin-resistant Enterococcus faecium 987 after 24 hrs; details: Enterococcus faecium, 987, 24 h
[18] = system: Staphylococcus aureus; experiment: Antibacterial activity against vancomycin intermediate Staphylococcus aureus after overnight incubation; assay type: functional; method in brief: as §1
[19] = Staphylococcus aureus, 6538P, read-out: MIC
[20] = Enterococcus faecium, 243, read-out: MIC
[21] = Enterococcus faecium, 449, read-out: MIC
[22] = Enterococcus faecium, 820, read-out: MIC
[23] = Enterococcus faecium, 987, read-out: MIC

Compound | MIC [1, 19] | MIC [2, 20] | MIC [3, 21] | MIC [4, 22] | MIC [5, 23] | further results
CC(C)CCOc1ccc2ccccc2c1-c1c(OCC(=O)N[C@H](CCCCN)C(=O)N[C@H](CCN)C(=O)N[C@@H](CC(C)C)C(=O)OCc2ccccc2)ccc2ccccc12.Cl.Cl | 1.95 µg/mL | 31.3 µg/mL | 15.6 µg/mL | 15.6 µg/mL | 31.3 µg/mL | 
CC(C)CCOc1ccc2ccccc2c1-c1c(OCC(=O)N[C@H](CCCCN)C(=O)N[C@H](CCNC(=N)N)C(=O)N[C@@H](CC(C)C)C(=O)OCc2ccccc2)ccc2ccccc12.Cl.Cl | 2.6 µg/mL | 52.1 µg/mL | 31.3 µg/mL | 27.8 µg/mL | 52.1 µg/mL | 
CC(C)CCOc1ccc2ccccc2c1-c1c(OCC(=O)N[C@H](CCCCN)C(=O)N[C@H](CCCN)C(=O)N[C@@H](CC(C)C)C(=O)OCc2ccccc2)ccc2ccccc12.Cl.Cl | 1.95 µg/mL | 62.5 µg/mL | 31.3 µg/mL | 15.6 µg/mL | 62.5 µg/mL | 
CNC(=N)NCCC[C@@H](NC(=O)[C@@H](CCCCN)NC(=O)COc1ccc2ccccc2c1-c1c(OCCC(C)C)ccc2ccccc12)C(=O)N[C@@H](CC(C)C)C(=O)OCc1ccccc1.Cl.Cl | 3.13 µg/mL | 25 µg/mL | 25 µg/mL | 25 µg/mL | 25 µg/mL | MIC [6]: 3.13 µg/mL
CC(C)CCOc1ccc2ccccc2c1-c1c(OCC(=O)N[C@H](CCCCN)C(=O)N[C@H](CCCCN)C(=O)N[C@@H](CC(C)C)C(=O)OCc2ccccc2)ccc2ccccc12.Cl.Cl | 1.95 µg/mL | 62.5 µg/mL | 31.3 µg/mL | 26.1 µg/mL | 62.5 µg/mL | MIC [6]: 1.95 µg/mL
CC(C)CCOc1ccc2ccccc2c1-c1c(OCC(=O)N[C@H](CCCCN)C(=O)N[C@H](CCCNC(=N)N)C(=O)N[C@H](CC(C)C)C(=O)OCc2ccccc2)ccc2ccccc12.Cl.Cl | 3.9 µg/mL | 31.3 µg/mL | 15.6 µg/mL | 15.6 µg/mL | 31.3 µg/mL | 
CC(C)CCOc1ccc2ccccc2c1-c1c(OCC(=O)N[C@H](CCCCN)C(=O)N[C@@H](CCCNC(=N)N)C(=O)N[C@H](CC(C)C)C(=O)OCc2ccccc2)ccc2ccccc12.Cl.Cl |  |  |  |  |  | MIC [7]: 6 µg/mL; MIC [8]: 6 µg/mL; MIC [9]: 6 µg/mL; MIC [10]: 3 µg/mL; MIC [11]: 2 µg/mL; MIC [12]: 16 µg/mL; MIC [13]: 3.9 µg/mL; MIC [14]: 15.6 µg/mL; MIC [15]: 15.6 µg/mL; MIC [16]: 7.8 µg/mL; MIC [17]: 15.6 µg/mL
C=CCOc1ccc2ccccc2c1-c1c(OCC(=O)N[C@H](CCCCN)C(=O)N[C@H](CCCNC(=N)N)C(=O)N[C@@H](CC=C)C(=O)OCc2cccc3ccccc23)ccc2ccccc12.Cl.Cl | 15.6 µg/mL | > 125 µg/mL | 125 µg/mL | 125 µg/mL | > 125 µg/mL | 
C=CC[C@H](NC(=O)[C@@H](CCCNC(=N)N)NC(=O)[C@@H](CCCCN)NC(=O)COc1ccc2ccccc2c1-c1c(OCCC(C)C)ccc2ccccc12)C(=O)OCc1ccccc1.Cl.Cl | 3.9 µg/mL | 31.3 µg/mL | 15.6 µg/mL | 15.6 µg/mL | 31.3 µg/mL | 
CC(C)CCOc1ccc2ccccc2c1-c1c(OCC(=O)N[C@H](CCCNC(=N)N)C(=O)N[C@H](CCCNC(=N)N)C(=O)N[C@@H](CC(C)C)C(=O)OCc2ccccc2)ccc2ccccc12.Cl.Cl | 1.95 µg/mL | 62.5 µg/mL | 31.3 µg/mL | 15.6 µg/mL | 31.3 µg/mL | MIC [6]: 19.5 µg/mL
C=CCOc1ccc2ccccc2c1-c1c(OCC(=O)NCC(=O)NCC(=O)N[C@@H](CC=C)C(=O)OCc2ccccc2)ccc2ccccc12 | 3.9 µg/mL (≈ 5.69 µM) | 62.5 µg/mL (≈ 91.1 µM) | 31.3 µg/mL (≈ 45.6 µM) | 15.6 µg/mL (≈ 22.7 µM) | 31.3 µg/mL (≈ 45.6 µM) | MIC [6]: 3.9 µg/mL (≈ 5.69 µM)
C=CCOc1ccc2ccccc2c1-c1c(OCC(=O)N[C@H](CCCNC(=N)N)C(=O)OCc2ccccc2)ccc2ccccc12.Cl | 3.3 µg/mL | 62.5 µg/mL | 62.5 µg/mL | 62.5 µg/mL | 62.5 µg/mL | 
C=CCOc1ccc2ccccc2c1-c1c(OCCCC(=O)N[C@H](CCCNC(=N)N)C(=O)OCc2ccccc2)ccc2ccccc12.Cl | 3.9 µg/mL | 62.5 µg/mL | 62.5 µg/mL | 62.5 µg/mL | 125 µg/mL | 
CC(C)CCOC(=O)[C@H](CC(C)C)NC(=O)[C@@H](CCCNC(=N)N)NC(=O)[C@@H](CCCCN)NC(=O)COc1ccc2ccccc2c1-c1c(OCCC(C)C)ccc2ccccc12.Cl.Cl |  |  |  |  |  | MIC ([18]; read-out: MIC): 4 µg/mL
CC(C)CCOc1ccc2ccccc2c1-c1c(OCC(=O)N[C@H](CCCCN)C(=O)N[C@H](CCCNC(=N)N)C(=O)N[C@@H](CC(C)C)c2ncc(Cc3ccccc3)o2)ccc2ccccc12.Cl.Cl |  |  |  |  |  | MIC ([18]; read-out: MIC): 4 µg/mL
C=CCOc1ccc2ccccc2c1-c1c(OCC(=O)N[C@H](CCCCN)C(=O)N[C@H](CCCNC(=N)N)C(=O)N[C@@H](Cc2ccccc2)C(=O)OC)ccc2ccccc12.Cl.Cl (stereo in doubt; 81) | 3.9 µg/mL | 125 µg/mL | 125 µg/mL | 125 µg/mL | 125 µg/mL | 
C=CCOc1ccc2ccccc2c1-c1c(OCC(=O)N[C@H](CCCCN)C(=O)N[C@H](CCCNC(=N)N)C(=O)N[C@@H](Cc2ccccc2)C(=O)OC)ccc2ccccc12.Cl.Cl (stereo in doubt; 82) |  |  |  |  |  | MIC [1]: 7.8 µg/mL; MIC [2]: 125 µg/mL; MIC [3]: 125 µg/mL; MIC [4]: 125 µg/mL; MIC [5]: 125 µg/mL
CN[C@H](CC(C)C)C(=O)N[C@H]1C(=O)N[C@@H](CC(N)=O)C(=O)N[C@H]2C(=O)N[C@H]3C(=O)N[C@H](C(=O)N[C@H](C(=O)O)c4cc(O)cc(O)c4-c4cc3ccc4O)[C@H](O)c3ccc(c(Cl)c3)Oc3cc2cc(c3O[C@@H]2O[C@H](CO)[C@@H](O)[C@H](O)[C@H]2O[C@H]2C[C@](C)(N)[C@H](O)[C@H](C)O2)Oc2ccc(cc2Cl)[C@H]1O [VANCOMYCIN] | 1.56 µg/mL (≈ 1.08 µM) | 1.56 µg/mL (≈ 1.08 µM) | > 25 µg/mL | > 25 µg/mL | 3.13 µg/mL (≈ 2.16 µM) | MIC [6]: 3.13 µg/mL (≈ 2.16 µM); MIC [18]: 6 µg/mL (≈ 4.14 µM)
